ChEMBL document CHEMBL1129238, “Structure--activity relationships of 1-(2-Deoxy-2-fluoro-beta-L-arabinofuranosyl)pyrimidine nucleosides as anti-hepatitis B virus agents” (J Med Chem, 1996)

Assays:
[1] = species: Homo sapiens; assay: Anti hepatitis-B virus activity was evaluated in 2.2.15 cells.; format: functional, cell-based; conditions: HepG2 2.2.15
Summary of the method: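 HBV-producing 2.2.15 cells; EC50 reported; compounds examined at concentrations up to 10 μM.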

[2] = species: Homo sapiens; assay: The growth inhibition activity for the compound was evaluated in 2.2.15 cells.; format: functional, cell-based; conditions: HepG2 2.2.15
Summary of the method: (§1)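 Cytotoxicity (growth inhibition, IC50) measured in 2.2.15 cells and in CEM cells, with compounds tested at concentrations up to 200 μM.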

[3] = test system: CCRF-CEM; assay: The growth inhibition activity for the compound was evaluated in CEM cells.; format: functional, cell-based; conditions: Homo sapiens; summary of the method: as §1
[4] = species: Homo sapiens; assay: Selectivity index was determined from the ratio of IC50 to the EC50 values evaluated in 2.2.15 cells.; format: functional, HepG2 2.2.15
Summary of the method: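 Selectivity computed as the ratio of the growth-inhibition IC50 to the anti-HBV EC50, both from 2.2.15 cells. Compounds were tested up to 200 μM for toxicity and up to 10 μM for antiviral activity.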

EC50 [1] | IC50 [3] | SMILES | IC50 [2] | Selectivity [4]
> 10 µM | – | O=c1[nH]c(=O)n([C@@H]2O[C@H](CO)[C@@H](O)[C@@H]2F)cc1C(F)(F)F | > 200 µM | –
> 10 µM | – | O=c1[nH]c(=O)n([C@@H]2O[C@H](CO)[C@@H](O)[C@H]2F)cc1I | > 200 µM | –
> 10 µM | – | CCc1cn([C@H]2O[C@@H](CO)[C@H](O)[C@@H]2F)c(=O)[nH]c1=O | > 200 µM | –
> 10 µM | > 100 µM | O=c1[nH]c(=O)n([C@H]2O[C@@H](CO)[C@H](O)[C@@H]2F)cc1/C=C/Br | > 200 µM | –
> 10 µM | – | Nc1nc(=O)n([C@H]2O[C@@H](CO)[C@H](O)[C@H]2F)cc1F | > 200 µM | –
> 10 µM | – | C#Cc1cn([C@H]2O[C@@H](CO)[C@H](O)[C@H]2F)c(=O)[nH]c1=O | > 200 µM | –
> 10 µM | – | Nc1nc(=O)n([C@H]2O[C@@H](CO)[C@H](O)[C@H]2F)cc1Cl | > 200 µM | –
> 10 µM | – | O=c1[nH]c(=O)n([C@H]2O[C@@H](CO)[C@H](O)[C@H]2F)cc1F | > 200 µM | –
> 10 µM | – | O=c1[nH]c(=O)n([C@H]2O[C@@H](CO)[C@H](O)[C@H]2F)cc1Cl | > 200 µM | –
> 10 µM | – | O=c1[nH]c(=O)n([C@H]2O[C@@H](CO)[C@H](O)[C@H]2F)cc1Br | > 200 µM | –
> 10 µM | – | Nc1nc(=O)n([C@H]2O[C@@H](CO)[C@H](O)[C@H]2F)cc1Br | > 200 µM | –
1.4 µM | > 100 µM | Nc1ccn([C@@H]2O[C@H](CO)[C@@H](O)[C@@H]2F)c(=O)n1 | > 200 µM | >140
0.1 µM | > 200 µM | Cc1cn([C@@H]2O[C@H](CO)[C@@H](O)[C@@H]2F)c(=O)[nH]c1=O [5-METHYL-2'-FLUOROARAURACIL] | > 200 µM | >2000
5 µM | – | Nc1nc(=O)n([C@@H]2O[C@H](CO)[C@@H](O)[C@@H]2F)cc1I [FIACITABINE] | > 200 µM | >40
